Experiments:
Format in all cases: functional
CCRF-CEM = experiment: Growth inhibition of human CCRF-CEM cells assessed as cell growth at 10 uM incubated for 48 hrs by sulforhodamine B assay relative to control; conditions: read-out: Activity
Outline: (§1)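 Single-dose screen in the NCI 60-cell-line panel at one final concentration of 10 µM. Two-day drug exposure with a sulforhodamine B endpoint. Values are growth percent for each cell line.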

[1] = Growth inhibition of human LOXIMVI cells assessed as cell growth at 10 uM incubated for 48 hrs by sulforhodamine B assay relative to control; conditions: LOX IMVI, read-out: Activity; outline: as §1
SN12C = experiment: Growth inhibition of human SN12C cells assessed as cell growth at 10 uM incubated for 48 hrs by sulforhodamine B assay relative to control; conditions: read-out: Activity
Outline: (§2)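 Run in the standard NCI 60-cell-line screen. Cells were exposed to drug for two days, and the read-out was sulforhodamine B staining. Compound was tested at a single final concentration of 10 µM in every line, and results are reported as growth percent.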

[2] = Growth inhibition of human OVCAR5 cells assessed as cell growth at 10 uM incubated for 48 hrs by sulforhodamine B assay relative to control; conditions: OVCAR-5, 48 h, read-out: Activity; outline: as §2
A498 = experiment: Growth inhibition of human A498 cells assessed as cell growth at 10 uM incubated for 48 hrs by sulforhodamine B assay relative to control; conditions: A498, 48 h, read-out: Activity
[3] = Growth inhibition of human HCC2998 cells assessed as cell growth at 10 uM incubated for 48 hrs by sulforhodamine B assay relative to control; conditions: HCC 2998, 48 h, read-out: Activity; outline: as §1
NCI-H226 = experiment: Growth inhibition of human NCI-H226 cells assessed as cell growth at 10 uM incubated for 48 hrs by sulforhodamine B assay relative to control; conditions: NCI-H226, 48 h, read-out: Activity; outline: as §2
[4] = Growth inhibition of human OVCAR4 cells assessed as cell growth at 10 uM incubated for 48 hrs by sulforhodamine B assay relative to control; conditions: OVCAR-4, 48 h, read-out: Activity; outline: as §2
T47D = experiment: Growth inhibition of human T47D cells assessed as cell growth at 10 uM incubated for 48 hrs by sulforhodamine B assay relative to control; conditions: read-out: Activity
Outline: (§3)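 NCI 60-cell line standard protocol, one-dose screen: single final concentration 10 µM, 2-day drug exposure, sulforhodamine B (SRB) endpoint; read-out is growth percent relative to untreated control.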

[5] = Growth inhibition of human UACC257 cells assessed as cell growth at 10 uM incubated for 48 hrs by sulforhodamine B assay relative to control; conditions: UACC-257, 48 h, read-out: Activity; outline: as §3
SK-MEL-28 [6] = experiment: Growth inhibition of human SK-MEL-28 cells assessed as cell growth at 10 uM incubated for 48 hrs by sulforhodamine B assay relative to control; conditions: SK-MEL-28, 48 h, read-out: Activity; outline: as §2
M14 = experiment: Growth inhibition of human M14 cells assessed as cell growth at 10 uM incubated for 48 hrs by sulforhodamine B assay relative to control; conditions: M14, 48 h, read-out: Activity; outline: as §2
[7] = Growth inhibition of human SF295 cells assessed as cell growth at 10 uM incubated for 48 hrs by sulforhodamine B assay relative to control; conditions: SF-295, 48 h, read-out: Activity; outline: as §2
[8] = Growth inhibition of human OVCAR8 cells incubated for 48 hrs by sulforhodamine B assay; conditions: OVCAR-8, 48 h
Outline: (§4)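 NCI 60-cell-line panel, standard protocol. Cells exposed to compound for two days, growth read by sulforhodamine B staining. Tested at five 10-fold dilutions, top concentration 100 µM, to give dose-response curves.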

[9] = Growth inhibition of human SNB75 cells incubated for 48 hrs by sulforhodamine B assay; conditions: SNB-75, 48 h
Outline: (§5)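 Tested in the standard NCI 60-cell-line protocol with two-day drug exposure and a sulforhodamine B endpoint. Compounds were first screened at a single final concentration of 10 µM, reported as growth percent. They were then run as five 10-fold dilutions starting from a high concentration of 100 µM to give dose-response curves.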

786-0 = experiment: Growth inhibition of human 786-0 cells incubated for 48 hrs by sulforhodamine B assay; conditions: 786-0, 48 h; outline: as §4
[10] = Growth inhibition of human SF268 cells incubated for 48 hrs by sulforhodamine B assay; conditions: SF-268, 48 h; outline: as §4
SK-MEL-28 [11] = experiment: Growth inhibition of human SK-MEL-28 cells incubated for 48 hrs by sulforhodamine B assay; conditions: SK-MEL-28, 48 h; outline: as §4
SK-MEL-2 = experiment: Growth inhibition of human SK-MEL-2 cells incubated for 48 hrs by sulforhodamine B assay; conditions: SK-MEL-2, 48 h; outline: as §4
[12] = Growth inhibition of human PC3 cells incubated for 48 hrs by sulforhodamine B assay; conditions: PC-3, 48 h; outline: as §4
[13] = Growth inhibition of human SKOV3 cells incubated for 48 hrs by sulforhodamine B assay; conditions: SK-OV-3, 48 h; outline: as §5
[14] = Growth inhibition of human UO31 cells incubated for 48 hrs by sulforhodamine B assay; conditions: UO-31, 48 h; outline: as §5
MDA-MB-468 = experiment: Growth inhibition of human MDA-MB-468 cells incubated for 48 hrs by sulforhodamine B assay; conditions: MDA-MB-468, 48 h; outline: as §4
NCI-H322M = experiment: Growth inhibition of human NCI-H322M cells incubated for 48 hrs by sulforhodamine B assay; outline: as §4
[15] = Growth inhibition of human HCC2998 cells incubated for 48 hrs by sulforhodamine B assay; conditions: HCC 2998, 48 h; outline: as §4
[16] = Growth inhibition of human BT549 cells incubated for 48 hrs by sulforhodamine B assay; conditions: BT-549, 48 h; outline: as §4
HT-29 = experiment: Growth inhibition of human HT-29 cells incubated for 48 hrs by sulforhodamine B assay; conditions: HT-29, 48 h; outline: as §4
[17] = Growth inhibition of human SW620 cells incubated for 48 hrs by sulforhodamine B assay; conditions: SW-620, 48 h; outline: as §5
[18] = Growth inhibition of human UACC257 cells incubated for 48 hrs by sulforhodamine B assay; conditions: UACC-257, 48 h; outline: as §5
[19] = read-out: pLC50 (the source's name) (converted)

SMILES: CC(C)[C@@]12C[C@@H](NC(=O)CF)[C@@](C)(O1)[C@@H]1CC[C@@H](C)[C@H]1[C@@H]2OC(=O)/C=C/c1ccccc1
- growth at 10 µM (CCRF-CEM): 88.6%
- growth at 10 µM [1]: 102%
- growth at 10 µM (SN12C): 103%
- growth at 10 µM [2]: 102%
- growth at 10 µM (A498): 83%
- growth at 10 µM [3]: 107%
- growth at 10 µM (NCI-H226): 84.5%
- growth at 10 µM [4]: 105%
- growth at 10 µM (T47D): 78.4%
- growth at 10 µM [5]: 105%
- growth at 10 µM (SK-MEL-28 [6]): 110%
- growth at 10 µM (M14): 96.7%
- growth at 10 µM [7]: 105%

SMILES: CC(C)[C@@]12C[C@@H](NC(=O)CO)[C@@](C)(O1)[C@@H]1CC[C@@H](C)[C@H]1[C@@H]2OC(=O)c1ccc2ccccc2c1
- GI50 [8]: 6.46 µM
- LC50 (concentration killing 50% of cells) [8]: 60.3 µM
- TGI ([8]; read-out: pTGI (converted)): 22.4 µM
- GI50 [9]: 13.2 µM
- LC50 [9]: 56.2 µM
- TGI ([9]; read-out: pTGI (converted)): 27.5 µM
- growth at 10 µM (SN12C): 66.7%
- growth at 10 µM [2]: 84.5%
- growth at 10 µM (A498): -15.2%
- GI50 (786-0): 13.8 µM
- LC50 (786-0): 56.2 µM
- TGI (786-0; read-out: pTGI (converted)): 28.2 µM
- growth at 10 µM [3]: 105%
- growth at 10 µM (NCI-H226): 90.2%
- GI50 [10]: 13.5 µM
- LC50 (lethal concentration, 50% net cell kill) [10]: 57.5 µM
- TGI ([10]; read-out: pTGI (converted)): 28.2 µM
- GI50 (SK-MEL-28 [11]): 16.6 µM
- LC50 (SK-MEL-28 [11]): 57.5 µM
- TGI (SK-MEL-28 [11]; read-out: pTGI (converted)): 30.9 µM
- GI50 (SK-MEL-2): 17 µM
- LC50 (SK-MEL-2): 60.3 µM
- TGI (SK-MEL-2; read-out: pTGI (converted)): 31.6 µM
- GI50 [12]: 12 µM
- CC50 [12, 19]: 52.5 µM
- TGI ([12]; read-out: pTGI (converted)): 25.1 µM
- GI50 [13]: 15.8 µM
- LC50 [13]: 56.2 µM
- TGI ([13]; read-out: pTGI (converted)): 30.2 µM
- GI50 [14]: 11.5 µM
- CC50 [14, 19]: 50.1 µM
- TGI ([14]; read-out: pTGI (converted)): 24 µM
- growth at 10 µM [4]: 82.2%
- growth at 10 µM (T47D): 67.9%
- GI50 (MDA-MB-468): 14.8 µM
- CC50 (MDA-MB-468; [19]): 57.5 µM
- TGI (MDA-MB-468; read-out: pTGI (converted)): 28.8 µM
- GI50 (NCI-H322M): 13.5 µM
- LC50 (NCI-H322M): 52.5 µM
- TGI (NCI-H322M; read-out: pTGI (converted)): 26.9 µM
- GI50 [15]: 15.8 µM
- LC50 [15]: 57.5 µM
- TGI ([15]; read-out: pTGI (converted)): 30.2 µM
- GI50 [16]: 14.8 µM
- CC50 [16, 19]: 57.5 µM
- TGI ([16]; read-out: pTGI (converted)): 28.8 µM
- growth at 10 µM [5]: 101%
- growth at 10 µM (SK-MEL-28 [6]): 93.2%
- GI50 (HT-29): 17.4 µM
- LC50 (HT-29): 60.3 µM
- TGI (HT-29; read-out: pTGI (converted)): 32.4 µM
- growth at 10 µM (M14): 95.2%
- GI50 [17]: 16.6 µM
- LC50 (50% lethal concentration) [17]: 72.4 µM
- TGI ([17]; read-out: pTGI (converted)): 34.7 µM
- growth at 10 µM [7]: 82.5%
- GI50 [18]: 16.2 µM
- CC50 [18, 19]: 64.6 µM
- TGI ([18]; read-out: pTGI (converted)): 32.4 µM

From ChEMBL document CHEMBL3804761, “Synthesis of a stable and orally bioavailable englerin analogue” (Bioorg Med Chem Lett, 2016)
